# Reference: ChEMBL document CHEMBL1126276, “Synthesis and antimalarial properties of 1-imino derivatives of 7-chloro-3-substituted-3,4-dihydro-1,9(2H,10H)-acridinediones and related structures” (J Med Chem, 1992)
# Several values for one entry are separate records, joined by “and”; a condition that tells them apart may be missing. Equal values may be shown once.
# Tests used:
# Plasmodium berghei [1] = assay: Antimalarial activity in Plasmodium berghei infected mice (Mus musculus) after subcutaneous 640 mg/kg dose; format: functional
# Summary of the method: (§1)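 Normal drug-sensitive P. berghei strain in mice. Compound dissolved or suspended in sesame or peanut oil, given parenterally as a single subcutaneous dose 72 h postinfection.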
# Plasmodium berghei [2] = assay: Antimalarial activity in Plasmodium berghei infected mice (Mus musculus) after 320 mg/kg subcutaneous dose; format: functional
# Summary of the method: (§2)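 […] in mice infected with a normal drug-sensitive P. berghei strain. Compound dissolved or suspended in sesame or peanut oil, given as a single subcutaneous dose 72 h postinfection.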
# Plasmodium berghei [3] = assay: Antimalarial activity Plasmodium berghei infected mice (Mus musculus) after 640 mg/kg subcutaneous dose; format: functional; summary of the method: as §2
# Plasmodium berghei [4] = assay: Antimalarial activity in Plasmodium berghei infected mice (Mus musculus) after subcutaneous 160 mg/kg dose; format: functional; summary of the method: as §1
# Plasmodium berghei [5] = assay: (§3) Antimalarial activity in Plasmodium berghei infected mice (Mus musculus) after 40 mg/kg subcutaneous dose; format: functional; summary of the method: as §2
# Plasmodium berghei [6] = assay: (§4) Antimalarial activity in Plasmodium berghei infected mice (Mus musculus) after 80 mg/kg subcutaneous dose; format: functional; summary of the method: as §2
# Plasmodium berghei [7] = assay: Antimalarial activity in Plasmodium berghei infected mice (Mus musculus) after subcutaneous 320 mg/kg dose; format: functional; summary of the method: as §1
# Plasmodium berghei [8] = assay: Antimalarial activity in Plasmodium berghei infected mice (Mus musculus) after 160 mg/kg subcutaneous dose; format: functional; summary of the method: as §2
# Plasmodium berghei [9] = assay: Antimalarial activity in Plasmodium berghei infected mice (Mus musculus) after 20 mg/kg subcutaneous dose; format: functional; summary of the method: as §2
# Plasmodium berghei [10] = assay: Antimalarial activity was measured against mice (Mus musculus) infected with Plasmodium berghei by subcutaneous administration of 640 mg/kg dose; format: organism-based; parameters: dose 640 mg/kg, route subcutaneous; conditions: in vivo, sc; summary of the method: as §2
# Plasmodium berghei [11] = assay: as §4; format: functional; summary of the method: as §1; remark: listed apart in the source
# Plasmodium berghei [12] = assay: as §3; format: functional; summary of the method: as §1; remark: listed apart in the source
SMILES,No. of cured mice (Plasmodium berghei [1]),Delta mean survival time (Plasmodium berghei [2]),Delta mean survival time (Plasmodium berghei [3]),No. of cured mice (Plasmodium berghei [4]),Delta mean survival time (Plasmodium berghei [5]),Delta mean survival time (Plasmodium berghei [6]),No. of cured mice (Plasmodium berghei [7]),Delta mean survival time (Plasmodium berghei [8]),Delta mean survival time (Plasmodium berghei [9]),No. of toxic deaths (Plasmodium berghei [10]),No. of cured mice (Plasmodium berghei [11]),Delta mean survival time (Plasmodium berghei [5]; 40 mg/kg),No. of cured mice (Plasmodium berghei [12]),No. of cured mice (Plasmodium berghei [1]; 640 mg/kg),Delta mean survival time (Plasmodium berghei [3]; 640 mg/kg)
CCN(CC)Cc1cccc(/N=C2\CC(c3ccc(Cl)c(Cl)c3)Cc3c2c(=O)c2cc(Cl)ccc2n3O)c1 (centres undefined),4,22.6,42.6,2,6.6,8,4,10.3,1.6,–,–,–,–,–,–
O=c1c2c(n(O)c3ccc(Cl)cc13)CC(c1cccc(C(F)(F)F)c1)C/C2=N\C1CCN(Cc2ccccc2)CC1 (centres undefined),1,8.4,11.1,2,6.8,3.8,–,8.6,–,–,–,–,–,–,–
CN(C)CCC/N=C1\CC2(CCCCC2)Cc2nc3ccc(Cl)cc3c(O)c21,–,–,0.4,–,0.6,–,–,0,–,1,–,–,–,–,–
CN(C)CCC/N=C1\CC(c2ccncc2)Cc2nc3ccc(Cl)cc3c(O)c21 (centres undefined),–,2.5,4.3,–,0.1,1.3,–,1.3,0.7,–,–,–,–,–,–
O=C1CC(c2ccccc2)Cc2c1c(=O)c1cc(Cl)ccc1n2O (centres undefined),3,9.3,11.5,2,4,5.6,2,5.7,1.8,–,–,–,–,–,–
O=C1CC(c2ccc(Cl)c(Cl)c2)Cc2c1c(=O)c1ccccc1n2O (centres undefined),2,7.7,12.6,–,–,3.1,1,5.1,–,–,–,–,–,–,–
O=C1CC(c2ccc(Cl)c(Cl)c2)Cc2nc3ccc(Cl)cc3c(O)c21 (centres undefined),2,10.2,11.2,1,–,2.1,1,7.7,–,–,–,–,–,–,–
COCCC/N=C1\CC(c2cccc(C(F)(F)F)c2)Cc2c1c(=O)c1cc(Cl)ccc1n2O (centres undefined),5,13.8,–,1,–,–,3,5.1,–,–,1,–,–,–,–
O=C1CC(c2c(Cl)cccc2Cl)Cc2c1c(=O)c1cc(Cl)ccc1n2O (centres undefined),2,23.9,11.2,1,1.5,5.1,3,5.8,0.7,–,–,–,–,–,–
O=C1CC(c2ccc(C(F)(F)F)cc2)Cc2c1c(=O)c1cc(Cl)ccc1n2Cc1ccccc1 (centres undefined),–,–,0.3,–,0.2,–,–,0,–,1,–,–,–,–,–
O=c1c2c(n(O)c3ccc(Cl)cc13)CC(c1cccc(C(F)(F)F)c1)C/C2=N\CCN1CCCC1 (centres undefined),4,–,–,4,6.6,8,5,9.6,–,1,–,–,–,–,–
CC1C(=O)c2c(nc3ccc(Cl)cc3c2O)CC1c1ccc(Cl)cc1Cl (centres undefined),5,17,–,2,–,1.18,2,15,8.2,–,2,10 and 9.3,–,–,–
Cc1ccc(C2C/C(=N\CCCN(C)C)c3c(nc4ccc(Cl)cc4c3O)C2)cc1 (centres undefined),2,6.5,9.8,–,0.8,1.4,2,6.6,–,–,–,–,–,–,–
C/N=C1\CC(c2ccc(Cl)c(Cl)c2)Cc2c1c(=O)c1cc(Cl)ccc1n2O (centres undefined),3,10.7,10.8,–,–,3.3,–,6.4,–,–,–,–,–,–,–
CCN(CC)CC(C)(C)C/N=C1\CC(c2ccc(Cl)c(Cl)c2)Cc2c1c(=O)c1cc(Cl)ccc1n2O (centres undefined),5,13.6,–,4,9.6,10.3,4,14.6,4,–,2,–,1,–,–
O=C1CC(c2cccc3ccccc23)Cc2c1c(=O)c1cc(Cl)ccc1n2O (centres undefined),4,5.7,13.7,–,–,2.3,2,6.9,–,–,–,–,–,–,–
COc1ccc(C2CC(=O)c3c(n(O)c4ccc(Cl)cc4c3=O)C2)cc1 (centres undefined),–,4.6,5.7,–,0.6,1.2,–,1.4,0.6,–,–,–,–,–,–
CCC1/C(=N\CCCN(C)C)c2c(nc3ccc(Cl)cc3c2O)CC1c1ccc(C(F)(F)F)cc1 (centres undefined),–,10,–,–,3.3,5.3,2,–,0.3,–,–,–,–,4 and 3,6.7 and 10.2
CN(C)CCC/N=C1\CC(c2ccc([N+](=O)[O-])cc2)Cc2nc3ccc(Cl)cc3c(O)c21 (centres undefined),1,11.6,11.8,–,1,3,–,8.6,0.4,–,–,–,–,–,–
COc1cc(C2C/C(=N\CCCN3CCCCC3)c3c(n(O)c4ccc(Cl)cc4c3=O)C2)cc(OC)c1OC (centres undefined),–,–,4.5,–,0.3,–,–,1.4,–,1,–,–,–,–,–
O=C1CC(c2ccc(C(F)(F)F)cc2)Cc2nc3ccc(Br)cc3c(O)c21 (centres undefined),4,10.6,12.8,1,5,3,3,4.4,3.6,–,–,–,–,–,–
O=C1CC(c2cccc(Br)c2)Cc2c1c(=O)c1cc(Cl)ccc1n2O (centres undefined),4,10.7,7.9,1,2.5,5.9,1,9.2,0.1,–,–,–,–,–,–
CC(C)CN(CC/N=C1\CC(c2ccc(Cl)c(Cl)c2)Cc2c1c(=O)c1cc(Cl)ccc1n2O)CC(C)C (centres undefined),5,13,–,2,5.3,6.3,1,9.7,3.6,–,1,–,1,–,–
COc1ccc(C2C/C(=N\CCCN(C)C)c3c(n(O)c4ccc(Cl)cc4c3=O)C2)cc1 (centres undefined),3,6.5,8.4,–,–,0.1,–,0.7,–,–,–,–,–,–,–
CC1C(=O)c2c(nc3ccc(Cl)cc3c2O)CC1c1ccc(Cl)c(C(F)(F)F)c1 (centres undefined),2,5,5.7,1,0.7,1.1,1,1.5,0.9,–,–,–,–,–,–
Cc1ccc(C2C/C(=N\CCCN(C)C)c3c(n(O)c4ccc(Cl)cc4c3=O)C2)cc1 (centres undefined),4,6,1,–,0.2,1.8,2,3,–,–,–,–,–,–,–
CN(C)CCC/N=C1\CC(c2ccc(C(F)(F)F)cc2)Cc2nc3ccc(I)cc3c(O)c21 (centres undefined),1,–,14,2,3,–,–,7.3,–,1,–,–,–,–,–
O=c1c2c(n(O)c3ccc(Cl)cc13)CC(c1ccc(Cl)c(Cl)c1)C/C2=N\CCCNCCO (centres undefined),5,11.6,–,3,6.6,7.9,4,9.6,2,–,1,–,–,–,–
O=C1CC(C2CCCCC2)Cc2c1c(=O)c1cc(Cl)ccc1n2O (centres undefined),1,6.5,12.7,–,–,2.5,–,2.9,–,–,–,–,–,–,–
